Results published in ChEMBL document CHEMBL4689842, “EUbOPEN Chemogenomics Library wave 1” (2021).

Key:
Type in all cases: toxicity, cell-based
U2OS [1] = experiment: Incucyte cell viability with U2OS; conditions: human, 10 µM, compound concentration 10 uM; further: filed as whole numbers so only -1 and 0 and 1 occur
U2OS [2] = experiment: Multiplex assay against U2OS; conditions: human
How it was run: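 Four dyes were applied at seeding to live cells: Hoechst33342, BioTracker Green Microtubule Cytoskeleton Dye, MitoTracker Red and Annexin V Alexa Fluor 680. Imaging after compound addition used a CQ1 microscope at 37°C and 5% CO2. CellPathfinder machine-learning gating then sorted cells into Hoechst high-intensity objects or normal cells, normal cells into healthy, pyknosed or fragmented nuclei, and pyknosed cells into mitotic or apoptotic, with tubulin, mitochondrial-mass and membrane-permeability phenotypes given as per cents of healthy-nucleus cells.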

Fibroblast = experiment: Incucyte cell viability with human fibroblast; conditions: 10 µM, compound concentration 10 uM; further: filed as whole numbers so only -1 and 0 and 1 occur
HEK-293T = experiment: Incucyte cell viability with HEK293T; conditions: human, 10 µM, compound concentration 10 uM; further: filed as whole numbers so only -1 and 0 and 1 occur
[3] = 0 h, replicate number 2, timepoint 0 hours
[4] = 6 h, replicate number 1, timepoint 6 hours
[5] = 12 h, replicate number 1, timepoint 12 hours
[6] = 18 h, replicate number 1, timepoint 18 hours
[7] = 24 h, replicate number 1, timepoint 24 hours
[8] = 12 h, 1 µM, compound concentration 1 uM, replicate 1
[9] = 12 h, 1 µM, compound concentration 1 uM, replicate 2
[10] = 12 h, 10 µM, compound concentration 10 uM, replicate 1
[11] = 12 h, 10 µM, compound concentration 10 uM, replicate 2
[12] = 24 h, 1 µM, compound concentration 1 uM, replicate 1
[13] = 24 h, 1 µM, compound concentration 1 uM, replicate 2
[14] = 24 h, 10 µM, compound concentration 10 uM, replicate 1
[15] = 24 h, 10 µM, compound concentration 10 uM, replicate 2
[16] = 48 h, 1 µM, compound concentration 1 uM, replicate 1
[17] = 48 h, 1 µM, compound concentration 1 uM, replicate 2
[18] = 48 h, 10 µM, compound concentration 10 uM, replicate 1
[19] = 48 h, 10 µM, compound concentration 10 uM, replicate 2

SMILES: COc1cc2c(NC3CCN(C(C)C)CC3)nc(N3CCC(F)(F)CC3)nc2cc1OCCCN1CCCC1
- Growth Rate (U2OS [1]; 0 h, replicate number 1, timepoint 0 hours): 1
- Growth Rate (U2OS [1]; [3]): 0
- Growth Rate (U2OS [1]; [4]): 1
- Growth Rate (U2OS [1]; [5]): 1
- Growth Rate (U2OS [1]; [6]): 1
- Growth Rate (U2OS [1]; [7]): 1
- Population Apoptotic (%) (U2OS [2]; [8]): 44%
- Population Fragmented Nuclei (%) (U2OS [2]; [8]): 10%
- Population Healthy Nuclei (%) (U2OS [2]; [8]): 72%
- Population Hoechst High Intensity Objects (%) (U2OS [2]; [8]): 13%
- Population Mitochondria Different-Phenotype (%) (U2OS [2]; [8]): 17%
- Population Mitotic Cells (%) (U2OS [2]; [8]): 55%
- Population Normal (%) (U2OS [2]; [8]): 86%
- Population Pyknosed Nuclei (%) (U2OS [2]; [8]): 17%
- Total Cell Count (U2OS [2]; [8]): 136
- Population Apoptotic (%) (U2OS [2]; [9]): 30%
- Population Fragmented Nuclei (%) (U2OS [2]; [9]): 20%
- Population Healthy Nuclei (%) (U2OS [2]; [9]): 67%
- Population Hoechst High Intensity Objects (%) (U2OS [2]; [9]): 5%
- Population Membrane Permeable-Phenotype (%) (U2OS [2]; [9]): 3%
- Population Mitochondria Different-Phenotype (%) (U2OS [2]; [9]): 22%
- Population Mitotic Cells (%) (U2OS [2]; [9]): 70%
- Population Normal (%) (U2OS [2]; [9]): 94%
- Population Pyknosed Nuclei (%) (U2OS [2]; [9]): 11%
- Population Tubulin-Different-Phenotype (%) (U2OS [2]; [9]): 19%
- Total Cell Count (U2OS [2]; [9]): 105
- Population Apoptotic (%) (U2OS [2]; [10]): 68%
- Population Fragmented Nuclei (%) (U2OS [2]; [10]): 14%
- Population Healthy Nuclei (%) (U2OS [2]; [10]): 71%
- Population Hoechst High Intensity Objects (%) (U2OS [2]; [10]): 8%
- Population Membrane Permeable-Phenotype (%) (U2OS [2]; [10]): 27%
- Population Mitochondria Different-Phenotype (%) (U2OS [2]; [10]): 98%
- Population Mitotic Cells (%) (U2OS [2]; [10]): 31%
- Population Normal (%) (U2OS [2]; [10]): 91%
- Population Pyknosed Nuclei (%) (U2OS [2]; [10]): 14%
- Population Tubulin-Different-Phenotype (%) (U2OS [2]; [10]): 100%
- Total Cell Count (U2OS [2]; [10]): 181
- Population Apoptotic (%) (U2OS [2]; [11]): 66%
- Population Fragmented Nuclei (%) (U2OS [2]; [11]): 11%
- Population Healthy Nuclei (%) (U2OS [2]; [11]): 76%
- Population Membrane Permeable-Phenotype (%) (U2OS [2]; [11]): 66%
- Population Mitochondria Different-Phenotype (%) (U2OS [2]; [11]): 97%
- Population Mitotic Cells (%) (U2OS [2]; [11]): 33%
- Population Pyknosed Nuclei (%) (U2OS [2]; [11]): 11%
- Population Tubulin-Different-Phenotype (%) (U2OS [2]; [11]): 97%
- Total Cell Count (U2OS [2]; [11]): 89
- Population Apoptotic (%) (U2OS [2]; [12]): 31%
- Population Fragmented Nuclei (%) (U2OS [2]; [12]): 9%
- Population Healthy Nuclei (%) (U2OS [2]; [12]): 65%
- Population Hoechst High Intensity Objects (%) (U2OS [2]; [12]): 11%
- Population Membrane Permeable-Phenotype (%) (U2OS [2]; [12]): 0%
- Population Mitochondria Different-Phenotype (%) (U2OS [2]; [12]): 8%
- Population Mitotic Cells (%) (U2OS [2]; [12]): 68%
- Population Normal (%) (U2OS [2]; [12]): 88%
- Population Pyknosed Nuclei (%) (U2OS [2]; [12]): 24%
- Population Tubulin-Different-Phenotype (%) (U2OS [2]; [12]): 9%
- Total Cell Count (U2OS [2]; [12]): 157
- Population Apoptotic (%) (U2OS [2]; [13]): 29%
- Population Fragmented Nuclei (%) (U2OS [2]; [13]): 14%
- Population Healthy Nuclei (%) (U2OS [2]; [13]): 68%
- Population Hoechst High Intensity Objects (%) (U2OS [2]; [13]): 8%
- Population Membrane Permeable-Phenotype (%) (U2OS [2]; [13]): 2%
- Population Mitochondria Different-Phenotype (%) (U2OS [2]; [13]): 7%
- Population Mitotic Cells (%) (U2OS [2]; [13]): 70%
- Population Normal (%) (U2OS [2]; [13]): 91%
- Population Pyknosed Nuclei (%) (U2OS [2]; [13]): 16%
- Population Tubulin-Different-Phenotype (%) (U2OS [2]; [13]): 12%
- Total Cell Count (U2OS [2]; [13]): 113
- Population Apoptotic (%) (U2OS [2]; [14]): 70%
- Population Fragmented Nuclei (%) (U2OS [2]; [14]): 14%
- Population Healthy Nuclei (%) (U2OS [2]; [14]): 60%
- Population Hoechst High Intensity Objects (%) (U2OS [2]; [14]): 6%
- Population Membrane Permeable-Phenotype (%) (U2OS [2]; [14]): 56%
- Population Mitochondria Different-Phenotype (%) (U2OS [2]; [14]): 98%
- Population Mitotic Cells (%) (U2OS [2]; [14]): 30%
- Population Normal (%) (U2OS [2]; [14]): 93%
- Population Pyknosed Nuclei (%) (U2OS [2]; [14]): 24%
- Population Tubulin-Different-Phenotype (%) (U2OS [2]; [14]): 98%
- Total Cell Count (U2OS [2]; [14]): 218
- Population Apoptotic (%) (U2OS [2]; [15]): 90%
- Population Fragmented Nuclei (%) (U2OS [2]; [15]): 18%
- Population Healthy Nuclei (%) (U2OS [2]; [15]): 59%
- Population Hoechst High Intensity Objects (%) (U2OS [2]; [15]): 7%
- Population Membrane Permeable-Phenotype (%) (U2OS [2]; [15]): 82%
- Population Mitochondria Different-Phenotype (%) (U2OS [2]; [15]): 100%
- Population Mitotic Cells (%) (U2OS [2]; [15]): 9%
- Population Normal (%) (U2OS [2]; [15]): 92%
- Population Pyknosed Nuclei (%) (U2OS [2]; [15]): 22%
- Population Tubulin-Different-Phenotype (%) (U2OS [2]; [15]): 96%
- Total Cell Count (U2OS [2]; [15]): 112
- Population Apoptotic (%) (U2OS [2]; [16]): 27%
- Population Fragmented Nuclei (%) (U2OS [2]; [16]): 11%
- Population Healthy Nuclei (%) (U2OS [2]; [16]): 64%
- Population Hoechst High Intensity Objects (%) (U2OS [2]; [16]): 10%
- Population Mitochondria Different-Phenotype (%) (U2OS [2]; [16]): 4%
- Population Mitotic Cells (%) (U2OS [2]; [16]): 72%
- Population Normal (%) (U2OS [2]; [16]): 89%
- Population Pyknosed Nuclei (%) (U2OS [2]; [16]): 24%
- Population Tubulin-Different-Phenotype (%) (U2OS [2]; [16]): 15%
- Total Cell Count (U2OS [2]; [16]): 194
- Population Apoptotic (%) (U2OS [2]; [17]): 29%
- Population Fragmented Nuclei (%) (U2OS [2]; [17]): 8%
- Population Healthy Nuclei (%) (U2OS [2]; [17]): 78%
- Population Hoechst High Intensity Objects (%) (U2OS [2]; [17]): 8%
- Population Membrane Permeable-Phenotype (%) (U2OS [2]; [17]): 2%
- Population Mitochondria Different-Phenotype (%) (U2OS [2]; [17]): 8%
- Population Mitotic Cells (%) (U2OS [2]; [17]): 70%
- Population Normal (%) (U2OS [2]; [17]): 91%
- Population Pyknosed Nuclei (%) (U2OS [2]; [17]): 12%
- Population Tubulin-Different-Phenotype (%) (U2OS [2]; [17]): 24%
- Total Cell Count (U2OS [2]; [17]): 141
- Population Apoptotic (%) (U2OS [2]; [18]): 79%
- Population Fragmented Nuclei (%) (U2OS [2]; [18]): 20%
- Population Healthy Nuclei (%) (U2OS [2]; [18]): 44%
- Population Hoechst High Intensity Objects (%) (U2OS [2]; [18]): 11%
- Population Membrane Permeable-Phenotype (%) (U2OS [2]; [18]): 55%
- Population Mitochondria Different-Phenotype (%) (U2OS [2]; [18]): 100%
- Population Mitotic Cells (%) (U2OS [2]; [18]): 20%
- Population Normal (%) (U2OS [2]; [18]): 88%
- Population Pyknosed Nuclei (%) (U2OS [2]; [18]): 35%
- Population Tubulin-Different-Phenotype (%) (U2OS [2]; [18]): 92%
- Total Cell Count (U2OS [2]; [18]): 337
- Population Apoptotic (%) (U2OS [2]; [19]): 92%
- Population Fragmented Nuclei (%) (U2OS [2]; [19]): 12%
- Population Healthy Nuclei (%) (U2OS [2]; [19]): 63%
- Population Hoechst High Intensity Objects (%) (U2OS [2]; [19]): 12%
- Population Membrane Permeable-Phenotype (%) (U2OS [2]; [19]): 75%
- Population Mitochondria Different-Phenotype (%) (U2OS [2]; [19]): 97%
- Population Mitotic Cells (%) (U2OS [2]; [19]): 7%
- Population Normal (%) (U2OS [2]; [19]): 87%
- Population Pyknosed Nuclei (%) (U2OS [2]; [19]): 24%
- Population Tubulin-Different-Phenotype (%) (U2OS [2]; [19]): 88%
- Total Cell Count (U2OS [2]; [19]): 149
- Growth Rate (Fibroblast; [3]): 0
- Growth Rate (Fibroblast; 6 h, replicate number 2, timepoint 6 hours): 1
- Growth Rate (Fibroblast; [5]): 1
- Growth Rate (Fibroblast; [6]): 1
- Growth Rate (Fibroblast; 18 h, replicate number 2, timepoint 18 hours): 0
- Growth Rate (Fibroblast; [7]): 1
- Growth Rate (Fibroblast; 24 h, replicate number 2, timepoint 24 hours): 0
- Growth Rate (HEK-293T; [3]): 1
- Growth Rate (HEK-293T; [4]): 0
- Growth Rate (HEK-293T; [5]): 0
- Growth Rate (HEK-293T; [6]): 0
- Growth Rate (HEK-293T; [7]): 0
